Source: PubChem (several laboratories)
Rows were chosen to be rich in hits. Some 11% of all compounds tested hit in one or more screens of this group.
WT yeast gro inh – growth inhibition of WT yeast, mitochondrial fusion screen; inhibition, % at 10 µM; 190,000 compounds, 2.1% hits; AID 1362; mitochondrial fusion phenotypic screen, WT strain; in the data active means inhibition above about 58%; tested in S. cerevisiae
Diaph act CS – activates diaphorase or chemically reduces, flagging diaphorase assay artifacts. Diaphorase/resazurin coupled assay, resorufin fluorescence, 16 min; hits give high values; 1 = vehicle wells, 0 = NADH-free wells. activation factor at 20 µM. 190,000 compounds, 0.005% hits. AID 1229;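 active means diaphorase activity raised at least twofold by the compound at 20 µM; inactive means activation factor below 2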
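Material: purified diaphorase enzyme from Clostridium kluyveri; Also added: 0.114 mM NADH and 0.1 mM resazurin, final amounts; Doses: single compound dose of 20 µM, 1% DMSO final; Times: 16 min enzyme reaction, ambient temperature; Detection: resorufin fluorescence, excitation 544 nm, emission 590 nm; Measure: increased resorufin signal from activators or reducing compounds.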
Lmaj promast – reduces viability of Leishmania major promastigotes. resazurin fluorescence viability. inhibition, % at 10 µM. 200,000 compounds, 9% hits;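 further: promastigotes grown with compound for 44 hours at 28 °C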
G6PDH counter – inhibits Leuconostoc G6PDH, flagging false hits in G6PDH-based assays | inhibition, % at 5 µM | 200,000 compounds, 0.12% hits | Purified L. mesenteroides G6PDH, diaphorase/resazurin coupled fluorescence, 45 min
Diaph inh CS – inhibits diaphorase or chemically oxidizes, flagging diaphorase assay artifacts | diaphorase resazurin-to-resorufin fluorescence, NADH, 16 min; bacterial (C. kluyveri) enzyme, not human | inhibition, % at 20 µM | 190,000 compounds, 0.69% hits;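 active means primary screen inhibition at 20 µM above a set limit, cut at about 50% in these data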;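 further: plate controls were DMSO with full reaction for no effect and wells lacking NADH for full effect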
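Benchmarks: positive control wells lacking NADH, neutral wells with DMSO only. System: bacterial diaphorase enzyme (C. kluyveri). Input: 0.14 U/mL diaphorase, enzyme working solution. Detection: resorufin fluorescence, excitation 544 nm, emission 590 nm. Times: 16-min room-temperature incubation before reading.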
Numbers without * were called inactive. Unless noted, no stated cut-off is given here; in the data, active means inhibition above about 50%; inactive means the rest.

What do the screens show for `CCCCN(CC)CCCNC(=S)Nc1ccc2nc(N3CCN(CC)CC3)cc(C)c2c1`?
WT yeast gro inh: -1; Diaph act CS: 1.3; Lmaj promast: 96*; G6PDH counter: 2; Diaph inh CS: -30

Results for Cc1ccc(-c2cc(C(=O)N/N=C/c3c(C)nn(C)c3C)c3ccccc3n2)c(C)c1 ?
WT yeast gro inh: 13; Diaph act CS: 0.6; Lmaj promast: 100*; G6PDH counter: 5; Diaph inh CS: 37

What do the screens show for `CN(c1ccccc1)S(=O)(=O)c1cccc(C(=O)Nc2ccc3c(c2)CCC3)c1`?
WT yeast gro inh: 24; Diaph act CS: 0.9; Lmaj promast: 75*; G6PDH counter: -4; Diaph inh CS: 10

What do the screens show for `COc1ccc(N(CC(=O)Nc2ccccc2C(=O)NCCc2ccccc2)S(C)(=O)=O)cc1OC`?
WT yeast gro inh: -18; Diaph act CS: 0.9; Lmaj promast: 90*; G6PDH counter: 2; Diaph inh CS: 15

Results for Cc1ccc(NC(=O)C(Cc2ccccc2)N2C(=O)C3C4CCC(C4)C3C2=O)cc1Cl (centres undefined) ?
WT yeast gro inh: -6; Diaph act CS: 0.8; Lmaj promast: 88*; G6PDH counter: 3; Diaph inh CS: 24

Results for C/C(=N\NC(=O)c1nn(C)cc1Br)c1cccc(NC(=O)c2ccncc2)c1 ?
WT yeast gro inh: -3; Diaph act CS: 0.9; Lmaj promast: 63*; G6PDH counter: 7; Diaph inh CS: 9

How did CCOC(=O)/C=C/C(=O)OCC(=O)NCc1ccccc1 do in these assays?
WT yeast gro inh: -15; Diaph act CS: 1.1; Lmaj promast: 55*; G6PDH counter: -5; Diaph inh CS: -6

Results for COc1ccc(C(=O)c2sc3nc(C)cc(-c4cccs4)c3c2N)cc1 ?
WT yeast gro inh: 30; Diaph act CS: 0.8; Lmaj promast: 73*; G6PDH counter: -5; Diaph inh CS: 15

Results for COc1ccccc1OCCCCCCN1CCOCC1 ?
WT yeast gro inh: -2; Diaph act CS: 1; Lmaj promast: 89*; G6PDH counter: 4; Diaph inh CS: -3

How did O=C(Oc1ccccc1Cl)c1ccc(-n2cncn2)nc1 do in these assays?
WT yeast gro inh: 8; Diaph act CS: 0.9; Lmaj promast: -3; G6PDH counter: 4; Diaph inh CS: 6

How did C/C(=N\Nc1nc(C)c(C)s1)c1ccc([N+](=O)[O-])cc1 do in these assays?
WT yeast gro inh: 21; Diaph act CS: 1; Lmaj promast: -5; G6PDH counter: 0; Diaph inh CS: 1

What do the screens show for `Cc1cc(N)c(-n2cc3c(=O)n(C)c(=O)n(C)c3c2)cc1C`?
WT yeast gro inh: 24; Diaph act CS: 0.8; Lmaj promast: 62*; G6PDH counter: 4; Diaph inh CS: 17

Results for CC(C)N1C/C(=C/c2cccnc2)C(=O)/C(=C/c2cccnc2)C1 ?
WT yeast gro inh: 5; Diaph act CS: 0.9; Lmaj promast: 100*; G6PDH counter: 16; Diaph inh CS: 7

How did O=C(Cc1ccc(-n2c(=O)c3ccccc3n(Cc3ccccc3F)c2=O)cc1)NCC1CCCO1 (centres undefined) do in these assays?
WT yeast gro inh: 3; Diaph act CS: 0.9; Lmaj promast: 99*; G6PDH counter: 13; Diaph inh CS: 14

What do the screens show for `COc1ccc(CN2CCC(CO)(CCOc3ccccc3)CC2)c(OC)c1C`?
WT yeast gro inh: 15; Diaph act CS: 1.1; Lmaj promast: 43; G6PDH counter: 10; Diaph inh CS: -12

Results for Cc1ccc(S(=O)(=O)N(C)C)cc1NS(=O)(=O)c1ccc(Cl)s1 ?
WT yeast gro inh: 0; Diaph act CS: 0.8; Lmaj promast: 69*; G6PDH counter: 14; Diaph inh CS: 16

Results for O=C(N/N=C/c1ccc([N+](=O)[O-])o1)c1cn(-c2ccccc2)nc1-c1ccccc1 ?
WT yeast gro inh: -1; Diaph act CS: 0.9; Lmaj promast: 97*; G6PDH counter: -20; Diaph inh CS: 6

What do the screens show for `CN(C)c1ccc(N/C(=N\S(=O)(=O)c2cccs2)c2ccccc2)cc1`?
WT yeast gro inh: 2; Diaph act CS: 0.9; Lmaj promast: 4; G6PDH counter: 6; Diaph inh CS: 12

Results for COc1ccc([N+](=O)[O-])cc1N(CC(=O)NCC1CCCO1)S(C)(=O)=O (centres undefined) ?
WT yeast gro inh: 1; Diaph act CS: 0.9; Lmaj promast: 58*; G6PDH counter: 6; Diaph inh CS: 7
